Data as given in article PMC10568961 (Research in Pharmaceutical Sciences, 2023).
≈ marks a conversion by molar mass, not a printed value. Read-outs that look alike come from different tables or passages of the source. Marks after values point to notes of the source that are not given here. Values belong to the compound of their own block, whether it stands above or below them.

What was measured:
[1] = system: MRC-5 (human lung fibroblast) cells; experiment: Trypan blue dye exclusion assay, MRC-5 cells; type: cell-based
In short: (§1)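 Cells were seeded at 5,000/well for 24 h: MRC-5 in EMEM and A549 in F-12K, each with 10% FBS. They were then given test compound (50, 100, 150 μg/mL), cisplatin (0.5, 1, 2 μg/mL) or 0.5% DMSO control for 24–72 h at 37 °C, 5% CO2. After trypsinisation, viable cells were counted by trypan blue exclusion on a hemocytometer (quadruplicate wells). IC50 came from growth curves. At least three repeats.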

[2] = system: A549 (human lung carcinoma) cells; experiment: Trypan blue dye exclusion assay, A549 cells; type: cell-based
In short: as §1

[3] = system: MRC-5 (human lung fibroblast) cells; experiment: MTS cell viability assay, MRC-5 cells; type: cell-based
[4] = system: A549 cells; experiment: Scratch assay of cell migration; type: cell-based, human
In short: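 A549 monolayers were grown to 90–100% confluence in 24 h, scratched with a pipette tip and washed with PBS; initial gap width was measured at ×400. Cells were then kept in serum-free medium with test compound (0–150 μg/mL) or cisplatin (1 μg/mL) at 37 °C, 5% CO2. Gap widths were read by phase-contrast at each time point to 72 h, giving % wound closure. Three repeats.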

[5] = system: A549 cells; experiment: Matrigel invasion assay; type: cell-based, human
In short: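 Matrigel was diluted in cold serum-free medium and gelled overnight at 37 °C in Transwell upper chambers. A549 cells were added in serum-free medium with test compound (0–150 μg/mL) or cisplatin (1 μg/mL), with 10% FBS below as chemoattractant, for 24 and 48 h at 37 °C. Invaded cells were fixed (3.7% paraformaldehyde, methanol), stained with crystal violet and counted in five fields. % invasion was set against uncoated membrane. Three repeats.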

[6] = MTS cell viability assay, MRC-5 cells; type: cell-based, human; settings: human, MRC-5 lung fibroblast cells
[7] = system: A549 (human lung carcinoma) cells; experiment: MTS cell viability assay, A549 cells; type: cell-based; settings: for viability at 50 µg/mL / viability at 100 µg/mL / viability at 150 µg/mL: read-out: Cell viability (%)

Compound: N.N.[Cl][Pt][Cl] [DDP, cis-diamminedichloroplatinum II]
Number of cells ([1]; MRC-5, 0.5 μg/mL, 24 h): 13,900 ± 302^b
Number of cells ([1]; MRC-5, 0.5 μg/mL, 48 h): 15,666 ± 418^a,b
Number of cells ([1]; MRC-5, 0.5 μg/mL, 72 h): 21,100 ± 488^a,b
Number of cells ([1]; MRC-5, 1 μg/mL, 24 h): 13,516 ± 414
Number of cells ([1]; MRC-5, 1 μg/mL, 48 h): 15,400 ± 347^a,b
Number of cells ([1]; MRC-5, 1 μg/mL, 72 h): 20,500 ± 465^a,b
Number of cells ([1]; MRC-5, 2 μg/mL, 24 h): 12,933 ± 396^a
Number of cells ([1]; MRC-5, 2 μg/mL, 48 h): 14,933 ± 292^b
Number of cells ([1]; MRC-5, 2 μg/mL, 72 h): 19,666 ± 389^a,b
Number of cells ([2]; A549, 0.5 μg/mL, 24 h): 14,000± 310^a,b
Number of cells ([2]; A549, 0.5 μg/mL, 48 h): 14,050 ± 523^a,b
Number of cells ([2]; A549, 0.5 μg/mL, 72 h): 16,666 ± 420^b
Number of cells ([2]; A549, 1 μg/mL, 24 h): 11,250± 545^a,b
Number of cells ([2]; A549, 1 μg/mL, 48 h): 11,616 ± 590^a,b
Number of cells ([2]; A549, 1 μg/mL, 72 h): 12,833 ± 564^a,b
Number of cells ([2]; A549, 2 μg/mL, 24 h): 8,583± 589^a,b
Number of cells ([2]; A549, 2 μg/mL, 48 h): 9,833 ± 650^a,b
Number of cells ([2]; A549, 2 μg/mL, 72 h): 8,983 ± 310^a,b
IC50 values, MRC-5 cells ([3]; MTS assay, 72-h): > 2 µg/mL
Gap closure (%) ([4]; A549, 0.5 μg/mL, 0 h): 0%
Gap closure (%) ([4]; A549, 0.5 μg/mL, 24 h): 3.09 ± 0.25^a,b %
Gap closure (%) ([4]; A549, 0.5 μg/mL, 48 h): 4.36 ± 0.60^a %
Gap closure (%) ([4]; A549, 0.5 μg/mL, 72 h): 4.77 ± 0.19^a %
Gap closure (%) ([4]; A549, 1 μg/mL, 0 h): 0%
Gap closure (%) ([4]; A549, 1 μg/mL, 24 h): 2.52 ± 0.16^a,b %
Gap closure (%) ([4]; A549, 1 μg/mL, 48 h): 3.18 ± 0.04^a,b %
Gap closure (%) ([4]; A549, 1 μg/mL, 72 h): 3.55 ± 0.42^a %
Gap closure (%) ([4]; A549, 2 μg/mL, 0 h): 0%
Gap closure (%) ([4]; A549, 2 μg/mL, 24 h): 2.38 ± 0.06^a,b %
Gap closure (%) ([4]; A549, 2 μg/mL, 48 h): 2.92 ± 0.04^a,b %
Gap closure (%) ([4]; A549, 2 μg/mL, 72 h): 3.53 ± 0.16^a,b %
Invasion (%) ([5]; A549, 0.5 μg/mL, 24 h): 29.01 ± 4.99^a,b %
Invasion (%) ([5]; A549, 0.5 μg/mL, 48 h): 18.62 ± 3.11^a,b %
Invasion (%) ([5]; A549, 1 μg/mL, 24 h): 26.12 ± 4.22^a,b %
Invasion (%) ([5]; A549, 1 μg/mL, 48 h): 16.13 ± 2.66^a,b %
Invasion (%) ([5]; A549, 2 μg/mL, 24 h): 20.91 ± 2.05^a,b %
Invasion (%) ([5]; A549, 2 μg/mL, 48 h): 14.42 ± 1.57^a,b %

IC50 ([2]; Homo sapiens, A549, 72 h, read-out: IC50 values, A549 cells): 97.7 ± 4.23 µg/mL (≈ 160 µM)
IC50 ([7]; A549, 72 h, read-out: IC50 values, A549 cells): 106 ± 3.52 µg/mL (≈ 175 µM)
Compound: COc1ccc(-c2cc(=O)c3c(O)cc(O[C@@H]4O[C@H](CO[C@@H]5O[C@@H](C)[C@H](O)[C@@H](O)[C@H]5O)[C@@H](O)[C@H](O)[C@H]4O)cc3o2)cc1O [Diosmin, diosmin]
IC50 ([1]; Homo sapiens, MRC5, 72 h, read-out: IC50 value, MRC-5 cells): > 150 µg/mL
Number of cells ([1]; MRC-5, 50 μg/mL, 24 h): 11,666± 387^a,b
Number of cells ([1]; MRC-5, 50 μg/mL, 48 h): 14,583 ± 489^b
Number of cells ([1]; MRC-5, 50 μg/mL, 72 h): 19,583 ± 405^a,b
Number of cells ([1]; MRC-5, 100 μg/mL, 24 h): 9,583 ± 463^a,b
Number of cells ([1]; MRC-5, 100 μg/mL, 48 h): 12,083 ± 723^a
Number of cells ([1]; MRC-5, 100 μg/mL, 72 h): 17,500 ± 456^a,b
Number of cells ([1]; MRC-5, 150 μg/mL, 24 h): 6,666± 709^a,b
Number of cells ([1]; MRC-5, 150 μg/mL, 48 h): 10,000 ± 630^a,b
Number of cells ([1]; MRC-5, 150 μg/mL, 72 h): 15,833 ± 544^a,b
Number of cells ([2]; A549, 50 μg/mL, 24 h): 13,333± 444^a,b
Number of cells ([2]; A549, 50 μg/mL, 48 h): 18,333 ± 510^b
Number of cells ([2]; A549, 50 μg/mL, 72 h): 26,250 ± 392^a,b
Number of cells ([2]; A549, 100 μg/mL, 24 h): 10,833± 487^a,b
Number of cells ([2]; A549, 100 μg/mL, 48 h): 13,750 ± 538^a,b
Number of cells ([2]; A549, 100 μg/mL, 72 h): 18,750 ± 426^a,b
Number of cells ([2]; A549, 150 μg/mL, 24 h): 6,666± 539^a,b
Number of cells ([2]; A549, 150 μg/mL, 48 h): 8,750 ± 572^a,b
Number of cells ([2]; A549, 150 μg/mL, 72 h): 11,250 ± 559^a,b
viability at 24 h, 50 μg/mL [6]: 80.9 ± 8.46%
viability at 24 h, 100 μg/mL [6]: 54.7 ± 7.45%
viability at 24 h, 150 μg/mL [6]: 44.9 ± 5.58%
viability at 48 h, 50 μg/mL [6]: 78 ± 9.3%
viability at 48 h, 100 μg/mL [6]: 53.9 ± 9.19%
viability at 48 h, 150 μg/mL [6]: 47.5 ± 2.05%
viability at 72 h, 50 μg/mL [6]: 86.7 ± 1.38%
viability at 72 h, 100 μg/mL [6]: 71 ± 9.54%
viability at 72 h, 150 μg/mL [6]: 49.9 ± 8.02%
IC50 ([3]; Homo sapiens, MRC5, 72 h, read-out: IC50 values, MRC-5 cells): 150 ± 6.32 µg/mL (≈ 246 µM)
viability at 50 µg/mL ([7]; A549, 24 h): 72.3 ± 3.23%
viability at 100 µg/mL ([7]; A549, 24 h): 61.6 ± 4.07%
viability at 150 µg/mL ([7]; A549, 24 h): 45.6 ± 4.59%
viability at 50 µg/mL ([7]; A549, 48 h): 71.1 ± 1.37%
viability at 100 µg/mL ([7]; A549, 48 h): 57.6 ± 5.15%
viability at 150 µg/mL ([7]; A549, 48 h): 47.3 ± 6.78%
viability at 50 µg/mL ([7]; A549, 72 h): 54.9 ± 3.43%
viability at 100 µg/mL ([7]; A549, 72 h): 50.7 ± 1.19%
viability at 150 µg/mL ([7]; A549, 72 h): 35.6 ± 5.95%
Gap closure (%) ([4]; A549, 50 μg/mL, 0 h): 0%
Gap closure (%) ([4]; A549, 50 μg/mL, 24 h): 4.88 ± 0.82^a %
Gap closure (%) ([4]; A549, 50 μg/mL, 48 h): 7.58 ± 1.07^a,b %
Gap closure (%) ([4]; A549, 50 μg/mL, 72 h): 10.82 ± 1.10^b %
Gap closure (%) ([4]; A549, 100 μg/mL, 0 h): 0%
Gap closure (%) ([4]; A549, 100 μg/mL, 24 h): 3.97 ± 0.26^a %
Gap closure (%) ([4]; A549, 100 μg/mL, 48 h): 6.08 ± 0.87^a %
Gap closure (%) ([4]; A549, 100 μg/mL, 72 h): 8.24 ± 0.67^a,b %
Gap closure (%) ([4]; A549, 150 μg/mL, 0 h): 0%
Gap closure (%) ([4]; A549, 150 μg/mL, 24 h): 3.32 ± 0.19^a,b %
Gap closure (%) ([4]; A549, 150 μg/mL, 48 h): 5.32 ± 0.64^a %
Gap closure (%) ([4]; A549, 150 μg/mL, 72 h): 6.84 ± 0.55^a,b %
Invasion (%) ([5]; A549, 50 μg/mL, 24 h): 43.51 ± 2.39^a,b %
Invasion (%) ([5]; A549, 50 μg/mL, 48 h): 38.05 ± 5.14^a,b %
Invasion (%) ([5]; A549, 100 μg/mL, 24 h): 38.60 ± 3.31^a,b %
Invasion (%) ([5]; A549, 100 μg/mL, 48 h): 31.39 ± 2.71^a,b %
Invasion (%) ([5]; A549, 150 μg/mL, 24 h): 34.79 ± 3.59^a,b %
Invasion (%) ([5]; A549, 150 μg/mL, 48 h): 27.60 ± 1.62^a,b %
Invasion (%) ([5]; A549, 150 μg/mL, 48 h, listed as diosmin): 27.60 ± 1.62%
